Hits are enriched below; roughly 5.8% of the tested compounds scored in any of these assays.
14-3-3 Bad PPI: inhibitors of 14-3-3 zeta/Bad binding, primary screen, biochemical, TR-FRET, bovine 14-3-3 zeta | 14-3-3 protein zeta/delta (Bos taurus), P63103 | TR-FRET 14-3-3zeta/Dy647-pBad peptide displacement, 1 h | inhibition, % at 21.7 µM | 0.71% of 220,000 active | AID 781, 2007;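 active means inhibition above about 70%, limit read from the data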;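 further: 0% = full 14-3-3 plus peptide FRET controls and 100% = background without 14-3-3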
RBBP9 inh: human RBBP9 inhibitors, primary screen, biochemical, fluorescence polarization, FP-Rh probe, HTS; Serine hydrolase RBBP9 (Homo sapiens), O75884; recombinant RBBP9; AID 1515, 2009; 0.2% of 220,000 active; inhibition, % at 7.94 µM;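 active means inhibition above the campaign mean of all tested compounds plus 3 SD, cut at about 14% in these data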;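 further: plate controls were DMSO wells with RBBP9 for no effect and wells lacking RBBP9 protein for full effect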
Target sequence (O75884 whole entry, looked up): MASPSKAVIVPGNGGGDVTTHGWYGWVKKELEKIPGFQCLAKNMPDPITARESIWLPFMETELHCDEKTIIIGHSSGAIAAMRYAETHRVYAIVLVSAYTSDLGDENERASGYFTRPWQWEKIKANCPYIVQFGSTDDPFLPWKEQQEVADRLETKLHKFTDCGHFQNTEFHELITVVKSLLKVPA
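Measured by: FP readout at 525/598 nm; material: recombinant human RBBP9; also added: Serine-hydrolase probe FP-Rh, 375 nM pre-mixing; medium: Tris buffer pH 8.0, NaCl, Pluronic; replication: one well per compound; doses: one concentration, 7.94 µM nominal, 0.794% DMSO; timing: preincubation 30 min plus labeling 45 min at 25 °C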
Cl transport mod: KCC2 cotransporter modulators, thallium flux, primary screen, cell-based, HEK293 KCC2, FluoZin-2 fluorescence, MLSMR; Solute carrier family 12 member 5 (Homo sapiens), Q9H2X9; KCC2 cells, thallium flux FluoZin-2 fluorescence; B-score of Tl+ flux slope (higher = more flux/activation; lower = inhibition) at 10 µM; 2.2% of 190,000 active; AID 1456, 2008;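 active means thallium flux slope and its plate-corrected score both differing from the plate sample mean at a set confidence after two filtering rounds, in either direction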;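 further: slope of fluorescence scaled to starting intensity during 10 to 20 s after thallium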
WT yeast gro inh: growth inhibition of WT strain, primary screen, mitochondrial fusion inhibitor project, WT and mutant strains, chemical genetic; mitochondrial fusion phenotypic screen; inhibition, % at 10 µM; 2.1% of 190,000 active; in the data active means inhibition above about 58%; tested in S. cerevisiae
ROMK primary: ROMK potassium channel modulators, primary screen, cell-based, thallium flux, MLSMR library; ATP-sensitive inward rectifier potassium channel 1 (Homo sapiens), P48048; AID 1918, 2009; 2% of 130,000 active; B-score at 10 µM; Tet-inducible ROMK, thallium flux fluorescence; actives lie on both sides;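 active means signal ratio slope over the read window, or its plate-corrected B-score, at least 3 SD from the plate mean, either direction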;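 further: B-score of the F/F0 ratio slope over 7 to 12 s after thallium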
Target sequence (P48048 whole entry, looked up): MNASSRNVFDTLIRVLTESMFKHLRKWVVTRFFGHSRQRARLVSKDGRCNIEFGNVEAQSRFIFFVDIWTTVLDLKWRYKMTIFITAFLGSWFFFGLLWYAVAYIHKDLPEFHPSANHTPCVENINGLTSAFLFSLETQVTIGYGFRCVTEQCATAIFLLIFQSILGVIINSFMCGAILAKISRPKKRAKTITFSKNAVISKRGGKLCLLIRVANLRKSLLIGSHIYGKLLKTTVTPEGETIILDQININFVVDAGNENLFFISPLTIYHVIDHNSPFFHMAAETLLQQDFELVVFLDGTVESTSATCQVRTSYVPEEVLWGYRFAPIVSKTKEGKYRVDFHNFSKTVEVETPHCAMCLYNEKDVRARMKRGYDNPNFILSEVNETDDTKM
p47phox inh: p47phox/p22phox peptide binding inhibitors, primary screen, biochemical, uHTS, NADPH oxidase regulatory subunit. inhibition, % at 24.7 µM. 0.53% of 220,000 active. fluorescence polarization, 2 h;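 active means inhibition above about 30%, limit read from the data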;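 further: 0% = p47phox with labelled peptide and 100% = labelled peptide alone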
Numbers without * were called inactive; / = not tested or not shown; [ ] = remark or other dose.

SMILES | 14-3-3 Bad PPI | RBBP9 inh | Cl transport mod | WT yeast gro inh | ROMK primary | p47phox inh
Cn1nnc2cc(C(=O)NC(C)(C)C)ccc21 | 22 | 0 | 0.14 | 9 | / | -10
Cn1cnnc1SCC(=O)Nc1cccc(S(=O)(=O)N2CCOCC2)c1 | -4 | 8 | 0.16 | 12 | 0.92 | -12
CCCCC(=O)Nc1cccc(C(=O)Nc2ccccc2C(=O)O)c1 | 1 | -8 | / | 0 | 0.0074 | 6
COc1ccc(-c2nc(-c3ccccc3)[nH]c(=O)c2C#N)cc1 | 39 | -5 | / | 80* | 2.4 | 5
Oc1ccc(Cl)cc1/C=C/c1ccc2cccc(O)c2n1 | -5 | -4 | -0.083 | 71* | 0.013 | -21
CCOC(=O)C1=C(N)Oc2cc(O)ccc2C1c1cccc([N+](=O)[O-])c1 (centres undefined) | -4 | -3 | -1.6 | 39 | -0.007 | -11
CCC1(C)OCC(Cn2c3ccccc3c3ccccc32)O1 (centres undefined) | 3 | 4 | 1.6 | 61* | -0.39 | -4
Cc1nc(-c2cccnc2)sc1C(=O)N/N=C/c1ccccc1Cl | 87* | -4 | 0.18 | / | 1.4 | -3
C/C(=N\NC(=O)c1[nH]c2c([N+](=O)[O-])cc(C)cc2c1-c1ccccc1)c1cccnc1 | 25 | 0 | 0.089 | 0 | / | 35*
CCOC(=O)C1CCN(C(=O)c2ccc(CNS(=O)(=O)c3ccc(C)cc3)cc2)CC1 | 4 | -8 | -0.84 | 9 | 0.015 | 33*
Cc1cccc(N(C)C(=S)Oc2ccc3ccccc3c2)c1 | -3 | -14 | -0.81 | 62* | / | -3
CCCCNC(=S)N/N=C1\C(=O)c2cccc3cccc1c23 | -12 | -11 | 5* | 23 | -0.22 | -2
Cn1cnnc1Sc1ccc(C(=O)OCC(=O)Nc2cc(Cl)cc(Cl)c2)cc1[N+](=O)[O-] | 86*[fluorescence artefact?] | -10 | -0.26 | 0 | / | -14
O=S(=O)(c1ccc(Cl)cc1)c1nc(-c2ccco2)oc1N1CCOCC1 | 76* | -4 | -0.18 | / | -0.021 | -6
CC(C)N1CC2=C(OC(N)=C(C#N)C2c2cccnc2)/C(=C/c2cccnc2)C1 (centres undefined) | 9 | -3 | 1.2 | -8 | / | 77*
COC(=O)c1ccc(NC(=O)c2snnc2-c2ccccc2)cc1 | 4 | -1 | 0.53 | 19 | -0.39 | -2
COc1cccc(-c2cc3nc4c(c(N5CCC6(CC5)OCCO6)n3n2)CCC4)c1 | 1 | -6 | -1.1 | 65* | -1.1 | -11
C=CCc1cccc(/C=N/NC(=O)CNc2cccc3ccccc23)c1O | -4 | -14 | 0.94 | 62* | 0.9 | -8
O=C1C2C3c4ccccc4C(c4ccccc43)C2C(=O)N1Cc1ccccn1 (centres undefined) | -2 | -1 | -0.35 | 9 | / | 2
O=C(CCC1CCCN(C(=O)CCCc2ccccc2)C1)N1CCN(c2ccccn2)CC1 (centres undefined) | -9 | -5 | -2.6 | / | / | 95*
S=c1[nH]nc(-c2n[nH]c3c2CCC3)n1/N=C/C=C/c1ccccc1 | 15 | -9 | 0.067 | / | -0.78 | -19
CCOC(=O)CCc1c(C)nc(-n2[nH]c(C)c(CCO)c2=O)[nH]c1=O | -10 | -6 | 1.1 | 7 | -0.72 | -2
O=C(CNc1cccc2ccccc12)N/N=C/C(Br)=C/c1ccccc1 | 32 | -5 | -0.5 | 72* | / | -5
CCOc1cc(CN2CCN(c3ccc(C(C)=O)cc3)CC2)ccc1OC | 89* | 3 | -0.064 | 10 | / | -3
CCCc1cc(-c2nc(-c3ccc(Cl)cc3)cs2)ccn1 | 3 | 1 | 0.41 | 78* | 0.25 | -15
SMILES | 14-3-3 Bad PPI | RBBP9 inh | Cl transport mod | WT yeast gro inh | ROMK primary | p47phox inh
O=C(Nc1ccc(Cl)cc1)c1csc(Cc2ccccc2)n1 | -11 | -12 | -0.93 | 74* | -0.32 | -15
Cc1cccc(C)c1NC(=O)CN(C)CC(=O)Nc1ccccc1Br | 6 | -7 | 0.46 | 66* | / | -2
O=C(N/N=C/C1CC2C=CC1C2)c1ccccc1O (centres undefined) | -1 | -5 | 0.71 | / | / | -15
COc1cccc(C(=O)NN2C(=S)N(c3ccccc3)C(=O)C2CC(N)=O)c1 (centres undefined) | -1 | 1 | 0.11 | / | 0.54 | -2
CN(C)CCOCCOc1ccccc1-c1ccccc1 | 87* | -1 | 0.66 | 12 | / | -5
N#CCC(=O)N/N=C/c1cc(-c2ccccc2)n(-c2ccc(Cl)cc2)c1-c1ccccc1 | -13 | -9 | / | 80* | 1.3 | -11
CCOC(=O)c1nc(Nc2ccc(Nc3ccccc3)cc2)c2ccccc2n1 | -6 | 2 | -1.6 | 72* | 0.94 | -14
c1ccc(-c2cnc(CSc3nnc4ccccn34)o2)cc1 | 1 | -4 | 0.052 | 3 | / | -1
O=C(Nc1ncc2c(n1)CC(c1ccco1)CC2=O)c1ccccc1 (centres undefined) | 12 | 2 | / | 70* | / | -7
COC(=O)c1ccccc1NC(=O)NCc1ccncc1 | -11 | 2 | -0.94 | 0 | -0.5 | 0
O=C(/C=C/c1ccccc1)OCc1cnc(Cl)s1 | -11 | -4 | / | 25 | -0.32 | -9
CCOC(=O)C(=CNc1ccc(OC)cc1[N+](=O)[O-])C(=O)OCC | -15 | -3 | / | / | / | -5
NCCCC[C@@H]1NC(=O)c2cc([N+](=O)[O-])cc(I)c2SC[C@@H](C(N)=O)NC(=O)[C@H](Cc2ccc(O)cc2)NC1=O | 72*[fluorescence artefact?] | -8 | -1.1 | -14 | 0.15 | -5
Cc1ccc(Cl)cc1NC(=O)COC(=O)c1ccc(COc2ccc3c(C)cc(=O)oc3c2)cc1 | 78* | -12 | 0.021 | 12 | -0.35 | -12
CSc1ccccc1NC(=O)CN(C)CC(=O)NCc1ccccc1 | -7 | -1 | -1.8 | -20 | 1.1 | -11
CNC(=S)N/N=C1\C(=O)c2cccc3cccc1c23 | 1 | -3 | 43* | 31 | / | -6
Cc1cccc(Nc2nc(-c3cccs3)cs2)n1 | -2 | -7 | -0.76 | 72* | / | -12
CCOC(=O)/C(=N/Nc1ccc(C)cc1)S(=O)(=O)c1ccc(Cl)cc1 | 31 | -7 | -1.1 | 58 | -0.4 | 0
CCN(CC(=O)NCc1ccc(Cl)cc1)C(=O)c1ccc(S(=O)(=O)N(C)C)cc1 | -21 | 0 | -0.023 | -9 | 0.024 | 1
